Source: ChEMBL document CHEMBL2016446, “Trivalent ultrashort lipopeptides are potent pH dependent antifungal agents” (J Med Chem, 2012)
Converted amounts (≈) assume the structure as drawn. The source made the active and inactive calls. The calls are words filed in the database; no cut-off is given here.

Tests used:
Aspergillus fumigatus [1] = assay: Induction of membrane damage in Aspergillus fumigatus at 1.56 to 100 uM at pH 5.5 by Sytox green-based fluorescence assay; format: functional, organism-based
In short: (§1)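 A. fumigatus at 2 × 10^3 CFU/mL in RPMI/MOPS (pH 7.4 or 5.5) was grown 20 h at 35 °C. Sytox green was added at 0.2 μM final in sodium phosphate buffer (pH 5.5 or 7.5) for 15 min. Peptides were then added at 100–1.56 μM final. Fluorescence (ex 485/em 530 nm) was read after 1 h.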

Escherichia coli [2] = assay: Antibacterial activity against Escherichia coli ATCC D21 after 18 to 20 hrs at pH 7.5; format: functional, organism-based
In short: (§2)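 Broth microdilution in LB: bacterial suspension at 10^6 CFU/mL mixed 1:1 with serial 2-fold peptide dilutions, made from a 1 mg/mL aqueous stock. Strains were E. coli ATCC D21 and S. aureus ATCC 6538P. MIC was the lowest concentration with no growth after 18–20 h. Values are averages of duplicate experiments.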

Aspergillus fumigatus [3] = assay: Induction of membrane damage in Aspergillus fumigatus at 1.56 to 100 uM at pH 7.5 by Sytox green-based fluorescence assay; format: functional, organism-based; in short: as §1
Staphylococcus aureus [4] = assay: Antibacterial activity against Staphylococcus aureus ATCC 6538P after 18 to 20 hrs at pH 7.5; format: functional, organism-based; in short: as §2
Aspergillus fumigatus [5] = assay: Induction of membrane depolarization in Aspergillus fumigatus at 1.56 to 100 uM at pH 5.5 by DiSC3(5)-based fluorescence assay; format: functional, organism-based
In short: (§3)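 A. fumigatus was pregrown 20 h at 35 °C from 2 × 10^3 CFU/mL in RPMI/MOPS (pH 7.4 or 5.5). Cells were loaded with DiSC3(5) at 0.2 μM final in sodium phosphate buffer (pH 5.5 or 7.5) for 15 min. Peptides were added at 1.56–100 μM final, and fluorescence (ex 640/em 660 nm) was read after 1 h.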

Staphylococcus aureus [6] = assay: Antibacterial activity against Staphylococcus aureus ATCC 6538P after 18 to 20 hrs at pH 5.5; format: functional, organism-based; in short: as §2
Escherichia coli [7] = assay: Antibacterial activity against Escherichia coli ATCC D21 after 18 to 20 hrs at pH 5.5; format: functional, organism-based; in short: as §2
Aspergillus fumigatus [8] = assay: Induction of membrane depolarization in Aspergillus fumigatus at 1.56 to 100 uM at pH 7.5 by DiSC3(5)-based fluorescence assay; format: functional, organism-based; in short: as §3
RAW264.7 = assay: Cytotoxicity against mouse RAW264.7 cells at 200 uM after 16 hrs by XTT assay; format: cell-based; settings: raw264.7, 16 h
In short: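 RAW264.7 macrophages were grown in DMEM with 10% FBS, L-glutamine, pyruvate and nonessential amino acids at 37 °C, 5% CO2. Cells were seeded at 2 × 10^5 per well overnight, then exposed to peptides at 3.12–200 μM for 16 h. Medium was replaced with fresh medium plus XTT reagent. LC50 was taken from dose–viability curves.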

Aspergillus fumigatus [9] = assay: Antifungal activity against Aspergillus fumigatus Af293 infected in immunocompromized ICR mouse assessed as reduction in fungal load in spleen at 4.5 mg/kg, at pH 5.5 it administered on day 1 and 4 measured after 5 days post infection (reference value: 10 to 140 CFU); format: functional; settings: route endotracheal
Mus musculus [10] = assay: Toxicity in immunocompromized ICR mouse assessed as visible signs of toxicity at 9 mg/kg, at pH 5.5 it administered on day 1, 4, 7 and 11 monitored for 28 days; format: organism-based; design: dose 9 mg/kg, route endotracheal; settings: in vivo, inhaled_or_intranasal, pH 5.5, 9 mg/kg, 672 h
In short: (§4)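 Six-week-old female ICR mice (n = 5) were immunosuppressed with cortisone acetate (150 mg/kg in PBS/0.1% Tween 80, s.c.) 4 days before the first dose, on that day, and 2 and 4 days after. Peptide in saline at pH 5.5 was given i.t. on days 1, 4, 7 and 11. Survival, weight, appearance and behaviour were followed for 28 days.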

Aspergillus fumigatus [11] = assay: Antifungal activity against Aspergillus fumigatus Af293 infected in immunocompromized ICR mouse assessed as reduction in fungal load in lung at 4.5 mg/kg, at pH 5.5 it administered on day 1 and 4 measured after 5 days post infection (reference value: 80 to 12920 CFU); format: functional; settings: route endotracheal
Cryptococcus neoformans [12] = assay: Antifungal activity against Cryptococcus neoformans ATCC MYA422 after 72 hrs at pH 7.5; format: functional; settings: ATCC MYA422, 72 h
In short: (§5)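 The method followed CLSI M38-A2 (Aspergillus) or M27-A3. Medium was RPMI 1640 with 0.165 M MOPS and L-glutamine, without NaHCO3, at pH 5.5 or 7.5. Inoculum of 2 × 10^3 CFU/mL was mixed 1:1 with serial 2-fold peptide dilutions. Incubation was at 35 °C: 48 h for A. fumigatus and C. albicans, 72 h for C. neoformans. MIC was read by eye as no growth. Values are averages of duplicates.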

Aspergillus fumigatus [13] = assay: Antifungal activity against Aspergillus fumigatus ATCC 26430 after 48 hrs at pH 5.5; format: functional; settings: ATCC 26430, 48 h; in short: as §5
[14] = Toxicity in human RBC assessed as hemolytic activity at 125 uM at pH 7.5 after 60 mins by spectrophotometry; format: cell-based; settings: erythrocyte, pH 7.5, 1 h
In short: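 Human erythrocytes (4% final) were incubated with peptide in PBS for 60 min at 37 °C. Hemoglobin release was read as supernatant absorbance at 540 nm. PBS alone served as the 0% reference and 1% Triton as the 100% reference. Values are averages of duplicates.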

Candida albicans [15] = assay: Antifungal activity against Candida albicans ATCC 10231 after 48 hrs at pH 5.5; format: functional; settings: ATCC 10231, 48 h; in short: as §5
Aspergillus fumigatus [16] = assay: Antifungal activity against Aspergillus fumigatus Af293 infected in immunocompromized ICR mouse assessed as reduction in fungal load in kidney at 4.5 mg/kg, at pH 5.5 it administered on day 1 and 4 measured after 5 days post infection (reference value: 20 to 5400 CFU); format: functional; settings: route endotracheal
[17] = Ratio of LC50 for mouse RAW264.7 cells to MIC for Aspergillus fumigatus ATCC 26430; format: functional
In short: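 LC50: RAW264.7 macrophages in supplemented DMEM, 2 × 10^5 cells/well overnight, then peptide at 3.12–200 μM for 16 h. Viability read by XTT; LC50 from dose–response curves. MIC: CLSI M38-A2 broth microdilution, 2 × 10^3 CFU/mL A. fumigatus ATCC 26430 in RPMI 1640/0.165 M MOPS (pH 5.5 or 7.5). Serial 2-fold dilutions, 35 °C for 48 h, growth scored visually. In vitro values are means of duplicates.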

[18] = Stability of the compound at 1 ug/uL after 2 hrs by RP-HPLC analysis in presence of proteinase K; format: ADME
In short: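 Peptide at 1 μg/μL in PBS (400 μL) mixed with 8 μL proteinase K solution (5 μg/μL; 2% DMSO final). Intact peptide quantified by RP-HPLC on a C4 column, 0.1% TFA water/acetonitrile, 10–90% B over 40 min. Measured against a peptide injection taken before enzyme addition. Melittin served as enzyme-activity control.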

Candida albicans [19] = assay: Antifungal activity against Candida albicans ATCC 10231 after 48 hrs at pH 7.5; format: functional; settings: ATCC 10231, 48 h; in short: as §5
Cryptococcus neoformans [20] = assay: Antifungal activity against Cryptococcus neoformans ATCC MYA422 after 72 hrs at pH 5.5; format: functional; settings: ATCC MYA422, 72 h; in short: as §5
Mus musculus [21] = assay: Toxicity in immunocompromized ICR mouse assessed as weight loss at 9 mg/kg, at pH 5.5 it administered on day 1, 4, 7 and 11 monitored for 28 days; format: organism-based; design: dose 9 mg/kg, route endotracheal; settings: in vivo, inhaled_or_intranasal, pH 5.5, 9 mg/kg, 672 h; in short: as §4
Aspergillus fumigatus [22] = assay: Antifungal activity against Aspergillus fumigatus ATCC 26430 after 48 hrs at pH 7.5; format: functional; settings: ATCC 26430, 48 h; in short: as §5
Aspergillus fumigatus [23] = assay: Antifungal activity against Aspergillus fumigatus Af293 infected in immunocompromized ICR mouse assessed as survival rate at 4.5 mg/kg, at pH 5.5 it administered on day 1, 4, 7 and 11 monitored for 28 days relative to control; format: functional; settings: route endotracheal
In short: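 Six-week-old female ICR mice immunocompromised with cortisone acetate (150 mg/kg in PBS/0.1% Tween 80, s.c.) 4 days before treatment, on day of first treatment, and 2 and 4 days after. A. fumigatus lung infection on day 1. Lipopeptide given i.t. at 4.5 mg/kg (50 μL, pH 5.5) on days 1, 4, 7 and 11. Controls: saline, amphotericin B 1 mg/kg i.p. Survival followed 28 days; n = 9–10.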

Compound: CCCCCCCCCCCCCC(=O)N[C@@H](Cc1c[nH]cn1)C(=O)N[C@@H](Cc1c[nH]cn1)C(=O)N1CCCN(C(=O)[C@H](Cc2c[nH]cn2)NC(=O)[C@H](Cc2c[nH]cn2)NC(=O)CCCCCCCCCCCCC)Cc2cc(cc(C(N)=O)c2)CN(C(=O)[C@H](Cc2c[nH]cn2)NC(=O)[C@H](Cc2c[nH]cn2)NC(=O)CCCCCCCCCCCCC)CCC1 [listing 1 of 3 here]
- Activity (Aspergillus fumigatus [1]): inactive
- Activity (Escherichia coli [2]): inactive
- Activity (Aspergillus fumigatus [3]): inactive
- Activity (Staphylococcus aureus [4]): inactive
- Activity (Aspergillus fumigatus [5]): Active
- Activity (Staphylococcus aureus [6]): inactive
- Activity (Escherichia coli [7]): inactive
- Activity (Aspergillus fumigatus [8]): Active

Compound: CCCCCCCCCCCCCC(=O)N[C@@H](Cc1c[nH]cn1)C(=O)N[C@@H](Cc1c[nH]cn1)C(=O)N1CCCN(C(=O)[C@H](Cc2c[nH]cn2)NC(=O)[C@H](Cc2c[nH]cn2)NC(=O)CCCCCCCCCCCCC)Cc2cc(cc(C(N)=O)c2)CN(C(=O)[C@H](Cc2c[nH]cn2)NC(=O)[C@H](Cc2c[nH]cn2)NC(=O)CCCCCCCCCCCCC)CCC1 [listing 2 of 3 here]
- Activity (RAW264.7): Non-toxic
- CFU (Aspergillus fumigatus [9]): 20
- Activity (Mus musculus [10]): Non-toxic
- CFU (Aspergillus fumigatus [11]): 40
- MIC (Cryptococcus neoformans [12]): > 100 µM
- MIC (Aspergillus fumigatus [13]): 3.12 µM (≈ 5.4 µg/mL)
- Activity [14]: Non-toxic
- MIC (Candida albicans [15]): > 100 µM
- CFU (Aspergillus fumigatus [16]): 70
- Ratio [17]: 64
- remaining at 2 h, 1 ug/uL ([18]; proteinase K, read-out: Stability): 80%
- MIC (Candida albicans [19]): > 100 µM
- MIC (Cryptococcus neoformans [20]): 3.12 µM (≈ 5.4 µg/mL)
- Activity (Mus musculus [21]): Non-toxic
- MIC (Aspergillus fumigatus [22]): > 100 µM

Compound: CC[C@H](C)[C@H](NC(=O)CN)C(=O)NCC(=O)N[C@@H](C)C(=O)N[C@H](C(=O)N[C@@H](CC(C)C)C(=O)N[C@@H](CCCCN)C(=O)N[C@H](C(=O)N[C@@H](CC(C)C)C(=O)N[C@H](C(=O)N[C@H](C(=O)NCC(=O)N[C@@H](CC(C)C)C(=O)N1CCC[C@H]1C(=O)N[C@@H](C)C(=O)N[C@@H](CC(C)C)C(=O)N[C@H](C(=O)N[C@@H](CO)C(=O)N[C@@H](Cc1c[nH]c2ccccc12)C(=O)N[C@H](C(=O)N[C@@H](CCCCN)C(=O)N[C@@H](CCCNC(=N)N)C(=O)N[C@@H](CCCCN)C(=O)N[C@@H](CCCNC(=N)N)C(=O)N[C@@H](CCC(N)=O)C(=O)N[C@@H](CCC(N)=O)C(N)=O)[C@@H](C)CC)[C@@H](C)CC)[C@@H](C)O)[C@@H](C)O)C(C)C)C(C)C [MELITTIN]
- Activity (Aspergillus fumigatus [1]): Active
- Stability ([18]; 2 h): Unstable
- Activity (Aspergillus fumigatus [3]): Active
- Activity (Aspergillus fumigatus [5]): Active
- Activity (Aspergillus fumigatus [8]): Active

Compound: CCCCCCCCCCCCCC(=O)N[C@@H](Cc1c[nH]cn1)C(=O)N[C@@H](Cc1c[nH]cn1)C(=O)N1CCCN(C(=O)[C@H](Cc2c[nH]cn2)NC(=O)[C@H](Cc2c[nH]cn2)NC(=O)CCCCCCCCCCCCC)Cc2cc(cc(C(N)=O)c2)CN(C(=O)[C@H](Cc2c[nH]cn2)NC(=O)[C@H](Cc2c[nH]cn2)NC(=O)CCCCCCCCCCCCC)CCC1 [listing 3 of 3 here]
- survival at 4.5 mg/kg (Aspergillus fumigatus [23]): 55%
